Test results as given in PMC5071636 (Acta Pharmaceutica Sinica. B, 2016).

Assays:
[1] = test system: eEF2 phosphorylation in HCT116 cells; test: Western blot of phospho-eEF2 in HCT116 cells; assay type: cell-based, human; settings: 6 h treatment
[2] = test system: eEF2 phosphorylation in MDA-MB-453 cells; test: Western blot of phospho-eEF2; assay type: cell-based, human
How it was run: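 MDA-MB-453 grown in L15 with 10% FBS, 1 mmol/L pyruvate, 0.5 mg/mL geneticin, no CO2. Seeded at 2×10^5 cells/well; 24 h later given test compound at several concentrations for 6 h. Lysed in 2× SDS loading buffer, 95 °C 10 min, on 10% gels to PVDF, milk-blocked. Probed overnight at 4 °C for phospho-eEF2 Thr56 and eEF2, β-actin loading control. Fluorescent secondary read-out. Three independent experiments in duplicate, mean ±SEM.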

[3] = test system: eEF2 phosphorylation in H1299 cells; test: Western blot of phospho-eEF2 in H1299 cells; assay type: cell-based, human; settings: 6 h treatment
eEF2K in cells = settings: cited from earlier work
cells = settings: at high concentrations; cited from earlier work
eEF2K = settings: cited from earlier work

CCn1c(=O)c2cc(C(N)=O)c(N)nc2n(C2CC2)c1=O [A484954]
effect on eEF2 phosphorylation (p-eEF2) [1]: capable of inhibiting eEF2 phosphorylation
effect on eEF2 phosphorylation (p-eEF2) ([2]; MDA-MB-453 cells, 6 h treatment): capable of inhibiting eEF2 phosphorylation
total protein level of eEF2 ([2]; in the cell): not affected
effect on eEF2 phosphorylation (p-eEF2) [3]: capable of inhibiting eEF2 phosphorylation
potency on eEF2K in cells (eEF2K in cells): rather low potency
cytotoxicity (cells): cytotoxic at high concentrations

CCCCCCCCCCCCCCCC[n+]1ccn(Cc2ccccc2)c1C.[I-] [NH125, 1-Benzyl-3-cetyl-2-methylimidazolium iodide]
effect on eEF2 phosphorylation in vivo (eEF2K in cells): promotes eEF2 phosphorylation
effect on eEF2K activity in vitro (eEF2K): inhibits eEF2K activity

c1cnc2sccc2c1 [Thieno [2,3-b] pyridine]
inhibitory effects on eEF2K in cells (eEF2K in cells): weak inhibitory effects
